From ChEMBL document CHEMBL1926500, “Design, synthesis, biological evaluation and molecular modeling of 1,3,4-oxadiazoline analogs of combretastatin-A4 as novel antitubulin agents” (Bioorg Med Chem, 2012)
One block for each compound: values may come before it.

How the values were obtained:
[1] = Inhibition of bovine brain tubulin polymerization after 20 mins by turbidimetry; design: species or system Bos taurus
Outline: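 Bovine brain tubulin, purified in-house, used at 10 μM in glutamate buffer and preincubated with varying compound concentrations at 30 °C, then cooled to 0 °C. GTP added, mixtures warmed to 30 °C in a recording spectrophotometer, and assembly followed turbidimetrically. IC50 is the concentration inhibiting extent of assembly by 50% after 20 min.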

B16-F10 [2] = test: Antiproliferative activity against mouse B16F10 cells after 48 hrs by MTT assay; type: functional, cell-based; conditions: B16-F10, 48 h
Outline: (§1)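 Cells grown to log phase in RPMI 1640 with 10% FBS, seeded at 2×10^4 cells/mL, then left 24 h at 37 °C, 5% CO2 before dosing at pre-set concentrations. […] After 48 h exposure, MTT (2.5 mg/mL in PBS) was added for 4 h, then SDS/isobutyl alcohol/HCl extraction overnight at 37 °C, and OD read at 570 nm. Triplicate wells per concentration; each assay run at least three times; IC50 derived.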

MCF7 = test: Antiproliferative activity against human MCF7 cells after 48 hrs by MTT assay; type: functional, cell-based; conditions: MCF7, 48 h; outline: as §1
HepG2 = test: Antiproliferative activity against human HepG2 cells after 48 hrs by MTT assay; type: functional, cell-based; conditions: HepG2, 48 h; outline: as §1
B16-F10 [3] = test: Cell cycle arrest in mouse B16F10 cells assessed as accumulation at S phase at 2 ug/ml after 24 hrs by flow cytometry analysis (reference value: 9.97 %); type: functional
B16-F10 [4] = test: Cell cycle arrest in mouse B16F10 cells assessed as accumulation at Go/G1 phase at 2 ug/ml after 24 hrs by flow cytometry analysis (reference value: 70.4 %); type: functional
B16-F10 [5] = test: Cell cycle arrest in mouse B16F10 cells assessed as accumulation at G2/M phase at 2 ug/ml after 24 hrs by flow cytometry analysis (reference value: 17.67 %); type: functional
B16-F10 [6] = test: Cell cycle arrest in mouse B16F10 cells assessed as accumulation at S phase at 1 ug/ml after 24 hrs by flow cytometry analysis (reference value: 9.97 %); type: functional
B16-F10 [7] = test: Cell cycle arrest in mouse B16F10 cells assessed as accumulation at G2/M phase at 1 ug/ml after 24 hrs by flow cytometry analysis (reference value: 17.67 %); type: functional

Compound: COc1ccc(C2OC(c3ccc4ccccc4c3)=NN2C(C)=O)cc1 (centres undefined)
IC50 [1]: 105 µM | pIC50 [1]: 3.51 | IC50 (B16-F10 [2]): 6.86 µM | IC50 (MCF7): 7.35 µM | IC50 (HepG2): 3.6 µM

Compound: CC(=O)N1N=C(c2ccc3ccccc3c2)OC1c1ccccc1Br (centres undefined)
IC50 [1]: 51.5 µM | pIC50 [1]: 3.88 | IC50 (B16-F10 [2]): 6.98 µM | IC50 (MCF7): 5.49 µM | IC50 (HepG2): 3.98 µM

Compound: CC(=O)N1N=C(c2ccc3ccccc3c2)OC1c1ccc(Br)cc1 (centres undefined)
IC50 [1]: 33.8 µM | pIC50 [1]: 4.06 | IC50 (B16-F10 [2]): 4.68 µM | IC50 (MCF7): 5.07 µM | IC50 (HepG2): 2.08 µM

Compound: CC(=O)N1N=C(c2ccc3ccccc3c2)OC1c1ccccc1Cl (centres undefined)
IC50 [1]: 51.4 µM | pIC50 [1]: 3.83 | IC50 (B16-F10 [2]): 4.93 µM | IC50 (MCF7): 2.36 µM | IC50 (HepG2): 4.32 µM

Compound: CC(=O)N1N=C(c2ccc3ccccc3c2)OC1c1ccccc1F (centres undefined)
IC50 [1]: 48.1 µM | pIC50 [1]: 3.84 | IC50 (B16-F10 [2]): 6.05 µM | IC50 (MCF7): 3.44 µM | IC50 (HepG2): 3.36 µM

Compound: CC(=O)N1N=C(c2ccc3ccccc3c2)OC1c1ccc(F)cc1 (centres undefined)
IC50 [1]: 28.1 µM | pIC50 [1]: 4.07 | IC50 (B16-F10 [2]): 4.65 µM | IC50 (MCF7): 3.02 µM | IC50 (HepG2): 1.82 µM

Compound: CC(=O)N1N=C(c2ccc3ccccc3c2)OC1c1ccccc1[N+](=O)[O-] (centres undefined)
IC50 [1]: 140 µM | pIC50 [1]: 3.4 | IC50 (B16-F10 [2]): 9.01 µM | IC50 (MCF7): 18.2 µM | IC50 (HepG2): 12.3 µM

Compound: CC(=O)N1N=C(c2ccc3ccccc3c2)OC1c1ccc([N+](=O)[O-])cc1 (centres undefined)
IC50 [1]: 103 µM | pIC50 [1]: 3.54 | IC50 (B16-F10 [2]): 9.32 µM | IC50 (MCF7): 7.59 µM | IC50 (HepG2): 8.1 µM

Compound: CC(=O)N1N=C(c2ccc3ccccc3c2)OC1c1ccccc1O (centres undefined)
IC50 [1]: 27.1 µM | pIC50 [1]: 4.08 | IC50 (B16-F10 [2]): 2.58 µM | IC50 (MCF7): 2.12 µM | IC50 (HepG2): 1.84 µM

Compound: CC(=O)N1N=C(c2ccc3ccccc3c2)OC1c1ccccn1 (centres undefined)
IC50 [1]: 53.8 µM | pIC50 [1]: 3.77 | IC50 (B16-F10 [2]): 7.18 µM | IC50 (MCF7): 6.02 µM | IC50 (HepG2): 5.26 µM

Compound: CC(=O)N1N=C(c2ccc3ccccc3c2)OC1c1ccc(C)cc1 (centres undefined)
IC50 [1]: 30.5 µM | pIC50 [1]: 4.03 | IC50 (B16-F10 [2]): 3.85 µM | IC50 (MCF7): 2.9 µM | IC50 (HepG2): 2.26 µM

Compound: CC(=O)N1N=C(c2ccc3ccccc3c2)OC1c1ccsc1 (centres undefined)
IC50 [1]: 51.9 µM | pIC50 [1]: 3.79 | IC50 (B16-F10 [2]): 8.56 µM | IC50 (MCF7): 7.98 µM | IC50 (HepG2): 6.82 µM

Compound: CC(=O)N1N=C(c2ccc3ccccc3c2)OC1c1ccc(OCc2ccccc2)cc1 (centres undefined)
IC50 [1]: 58.2 µM | pIC50 [1]: 3.86 | IC50 (B16-F10 [2]): 8.08 µM | IC50 (MCF7): 5.49 µM | IC50 (HepG2): 3.38 µM

Compound: COc1cc2c(c(OC)c1OC)-c1ccc(OC)c(=O)cc1[C@@H](NC(C)=O)CC2 [COLCHICINE]
Activity (B16-F10 [6]): 2.43% | Activity (B16-F10 [7]): 75.24%

Compound: COc1ccc(/C=C\c2cc(OC)c(OC)c(OC)c2)cc1O [COMBRETASTATIN A4]
IC50 [1]: 2.9 µM | IC50 (B16-F10 [2]): 0.75 µM | IC50 (MCF7): 0.48 µM | IC50 (HepG2): 0.54 µM

The remaining compounds from weak to strong by IC50 [1], led by results:

IC50 [1]: 22.8 µM | pIC50 [1]: 4.14 | IC50 (B16-F10 [2]): 2.97 µM | IC50 (MCF7): 2.56 µM | IC50 (HepG2): 2.17 µM
Compound: CC(=O)N1N=C(c2ccc3ccccc3c2)OC1c1ccncc1 (centres undefined)

IC50 [1]: 21.2 µM | pIC50 [1]: 4.17 | IC50 (B16-F10 [2]): 2.57 µM | IC50 (MCF7): 2.43 µM | IC50 (HepG2): 2.11 µM
Compound: CC(=O)N1N=C(c2ccc3ccccc3c2)OC1c1ccccc1 (centres undefined)

IC50 [1]: 20.1 µM | pIC50 [1]: 4.19 | IC50 (B16-F10 [2]): 3.06 µM | IC50 (MCF7): 2.61 µM | IC50 (HepG2): 2.86 µM
Compound: CC(=O)N1N=C(c2ccc3ccccc3c2)OC1c1cccnc1 (centres undefined)

IC50 [1]: 19.4 µM | pIC50 [1]: 4.3 | IC50 (B16-F10 [2]): 2.36 µM | IC50 (MCF7): 2.34 µM | IC50 (HepG2): 1.68 µM
Compound: CC(=O)N1N=C(c2ccc3ccccc3c2)OC1c1cccc(Br)c1 (centres undefined)

IC50 [1]: 12.7 µM | pIC50 [1]: 4.44 | IC50 (B16-F10 [2]): 2.48 µM | IC50 (MCF7): 2.63 µM | IC50 (HepG2): 1.88 µM
Compound: CC(=O)N1N=C(c2ccc3ccccc3c2)OC1c1ccc(Cl)cc1 (centres undefined)

IC50 [1]: 9.2 µM | pIC50 [1]: 4.55 | IC50 (B16-F10 [2]): 1.61 µM | IC50 (MCF7): 1.98 µM | IC50 (HepG2): 1.86 µM
Compound: CC(=O)N1N=C(c2ccc3ccccc3c2)OC1c1cccc(F)c1 (centres undefined)

IC50 [1]: 4.3 µM | pIC50 [1]: 4.93 | IC50 (B16-F10 [2]): 1.56 µM | IC50 (MCF7): 1.01 µM | IC50 (HepG2): 0.85 µM
Compound: CC(=O)N1N=C(c2ccc3ccccc3c2)OC1c1ccc2ccccc2c1 (centres undefined)
Activity (B16-F10 [3]): 2.04% | Activity (B16-F10 [4]): 1.72% | Activity (B16-F10 [5]): 77.18%
